Reference: ChEMBL document CHEMBL2146377, “Rational design of 4-aryl-1,2,3-triazoles for indoleamine 2,3-dioxygenase 1 inhibition” (J Med Chem, 2012)
Activity calls are given as the source filed them. The calls are words filed in the database; no cut-off is given here.

Assays:
[1] = biological target: Indoleamine 2,3-dioxygenase 1 (Mus musculus, UniProt P28776); assay: Inhibition of mouse IDO1 in P815 clone 6 cells by HPLC analysis; assay type: cell-based
How it was run: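 Murine mastocytoma P815 stably transfected cells were used: P815-mIDO1 clone 6 for mouse IDO1 and P815B-hIDO1 clone 6 for human IDO1. Cells with inhibitor were incubated at 37 °C until under 50% of tryptophan was consumed, as tracked in control wells by pDMAB absorbance at 480 nm. Supernatant was TCA-precipitated, and tryptophan and kynurenine were quantified by C18 HPLC. Values are the mean of ≥2 independent assays.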

[2] = biological target: T1, Indoleamine 2,3-dioxygenase 1 (Homo sapiens, UniProt P14902); assay: Inhibition of human IDO1 transfected in mouse P815B clone-6 cells by HPLC analysis; assay type: cell-based
Target sequence in this assay (P14902 whole entry): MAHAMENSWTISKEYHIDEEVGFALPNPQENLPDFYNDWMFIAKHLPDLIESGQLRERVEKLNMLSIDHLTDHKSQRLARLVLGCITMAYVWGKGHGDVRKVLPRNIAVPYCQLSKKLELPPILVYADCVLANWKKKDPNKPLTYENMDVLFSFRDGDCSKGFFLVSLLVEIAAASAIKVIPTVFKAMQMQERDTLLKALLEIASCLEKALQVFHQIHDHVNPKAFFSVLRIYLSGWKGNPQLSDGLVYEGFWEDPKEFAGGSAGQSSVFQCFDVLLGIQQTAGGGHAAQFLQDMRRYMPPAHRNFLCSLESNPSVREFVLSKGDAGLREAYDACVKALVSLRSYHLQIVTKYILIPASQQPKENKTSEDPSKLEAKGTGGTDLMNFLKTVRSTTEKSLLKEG

[3] = biological target: Tryptophan 2,3-dioxygenase (Mus musculus, UniProt P48776); assay: Inhibition of mouse TDO in P815 clone 12 cells by HPLC analysis; assay type: cell-based
Sequence of Tryptophan 2,3-dioxygenase (Mus musculus, UniProt P48776) (P48776 whole entry): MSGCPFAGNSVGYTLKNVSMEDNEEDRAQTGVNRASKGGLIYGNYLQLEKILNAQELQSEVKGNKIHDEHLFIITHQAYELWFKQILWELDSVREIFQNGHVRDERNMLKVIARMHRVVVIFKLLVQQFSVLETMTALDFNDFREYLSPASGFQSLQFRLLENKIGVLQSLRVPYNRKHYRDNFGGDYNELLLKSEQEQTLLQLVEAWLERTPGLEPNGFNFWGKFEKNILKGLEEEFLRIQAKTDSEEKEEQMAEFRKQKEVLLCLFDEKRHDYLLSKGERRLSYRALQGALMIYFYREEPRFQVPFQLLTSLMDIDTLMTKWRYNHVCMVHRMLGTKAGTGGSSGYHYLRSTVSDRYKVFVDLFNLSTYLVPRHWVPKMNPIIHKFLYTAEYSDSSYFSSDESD

[4] = biological target: Tryptophan 2,3-dioxygenase (Homo sapiens, UniProt P48775); assay: Inhibition of human TDO transfected in mouse P815B clone 19 cells by HPLC analysis; assay type: cell-based
Sequence of Tryptophan 2,3-dioxygenase (Homo sapiens, UniProt P48775) (P48775 whole entry): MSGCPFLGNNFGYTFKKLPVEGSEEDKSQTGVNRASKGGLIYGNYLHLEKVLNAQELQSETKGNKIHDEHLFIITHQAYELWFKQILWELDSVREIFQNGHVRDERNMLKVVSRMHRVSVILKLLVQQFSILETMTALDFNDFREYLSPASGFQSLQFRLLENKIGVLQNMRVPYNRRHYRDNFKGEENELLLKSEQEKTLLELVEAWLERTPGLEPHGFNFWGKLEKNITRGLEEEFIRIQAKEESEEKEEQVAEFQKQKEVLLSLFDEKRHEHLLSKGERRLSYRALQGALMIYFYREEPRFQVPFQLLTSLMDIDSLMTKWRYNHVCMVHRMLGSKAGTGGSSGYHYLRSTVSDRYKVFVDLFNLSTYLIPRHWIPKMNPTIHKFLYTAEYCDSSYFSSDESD

[5] = system: HepG2; assay: Cytotoxicity against human HepG2 cells after 24 hrs by MTS-PMS assay; assay type: functional; settings: HepG2, 24 h, read-out: LD50 (the source's name)
How it was run: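 Hep G2 cells (2 × 10⁴ per well) in IMDM with 10% FCS exposed to compound titrated 0.001–100 μM for 24 h at 37 °C; living cells counted by MTS/PMS assay; LD₅₀ reported as mean of at least two independent assays with standard deviation.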

[6] = biological target: T1, Indoleamine 2,3-dioxygenase 1; assay: Inhibition of human IDO1 transfected in HEK293 clone 6 cells by HPLC analysis; assay type: cell-based
Target sequence in this assay (P14902 whole entry, looked up): as the sequence (P14902 whole entry) above

[7] = biological target: T1, Indoleamine 2,3-dioxygenase 1; settings: at 1 mM
Target sequence in this assay (P14902 whole entry, looked up): as the sequence (P14902 whole entry) above

[8] = physchem; settings: pH 2
[9] = Dissociation constant, pKa of the compound at pH 11 to 12 by spectrophotometric analysis; assay type: physicochemical
[10] = biological target: T1, Indoleamine 2,3-dioxygenase 1; assay: Inhibition of human recombinant N-terminal His-tagged IDO1 (Ala2 to Gly403) overexpressed in Escherichia coli BL21 at pH 6.5 after 60 mins by HPLC analysis
Target sequence in this assay (P14902 whole entry): as above

Sequence of Indoleamine 2,3-dioxygenase 1 (Mus musculus, UniProt P28776) (P28776 whole entry): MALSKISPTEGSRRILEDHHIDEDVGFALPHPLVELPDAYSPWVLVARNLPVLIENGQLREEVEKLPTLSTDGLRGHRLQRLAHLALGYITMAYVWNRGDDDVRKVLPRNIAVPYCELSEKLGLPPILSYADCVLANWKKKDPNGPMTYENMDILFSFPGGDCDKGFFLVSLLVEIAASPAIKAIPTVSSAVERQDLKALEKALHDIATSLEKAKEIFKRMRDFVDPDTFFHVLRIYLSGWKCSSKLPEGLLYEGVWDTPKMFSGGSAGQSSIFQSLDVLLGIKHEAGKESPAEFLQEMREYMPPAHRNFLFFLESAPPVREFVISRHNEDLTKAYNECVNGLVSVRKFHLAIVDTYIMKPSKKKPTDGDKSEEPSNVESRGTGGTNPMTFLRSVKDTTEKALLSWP

Structure (SMILES)	IC50 [1]	IC50 [2]	IC50 [3]	IC50 [4]	CC50 [5]	inhibition [6]	inhibition [7]	pKa [8]	pKa [9]	IC50 [10]
COc1ccccc1-c1c[nH]nn1	20 µM	> 100 µM	> 100 µM	> 100 µM	> 100 µM	Active	inactive	8.99		
c1ccc(-c2cnn[nH]2)cc1	0.18 µM		> 100 µM	> 100 µM	> 100 µM	Active		8.62	0.4	
c1ccc(-c2c[nH]cn2)cc1								13.4	6.1	
c1ccc(-c2nc[nH]n2)cc1							inactive	9.29	2.05	
Clc1ccc(Cl)c(-c2c[nH]nn2)c1	0.15 µM	34 µM	> 100 µM	> 100 µM	> 100 µM	Active		8.17		6.4 µM
c1nc[nH]n1 [1,2,4-TRIAZOLE]								10.3	2.19	
c1c[nH]nn1								9.26	1.17	
Clc1cccc(-c2c[nH]nn2)c1	0.02 µM	0.62 µM	> 100 µM	> 100 µM	> 100 µM	Active		8.32		1.2 µM
